Compound activity (PubChem)
PglD DTNB – blocks C. jejuni PglD acetyltransferase activity. inhibition, % at 12.5 µM. 360,000 compounds, 0.098% hits. purified PglD enzyme, DTNB colorimetric CoA detection; in the data active = inhibition above about 16%, passing the limit was not always enough
CR mimetic SO – lowers age-related superoxide in aged yeast cells; S. cerevisiae aged cells, superoxide DHE fluorescence; active compounds read low; superoxide response (% of plate mean), % at 10 µM; 330,000 compounds, 0.18% hits; AID 2690;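 active = superoxide response under a set limit, about three screen SD below normal, cut at about 65% in these data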;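 note: yeast aged for seven days with compound at 30 °C before DHE staining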
Cneo AK release – Cryptococcus neoformans lysis via adenylate kinase release. C. neoformans lysis, adenylate kinase release luminescence, 4 h; normalised: neutral wells 0, clomiphene wells 100. lysis activity, % at 15 µM. AID 651654. 360,000 compounds, 0.2% hits;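 active = mean lysis activity across replicates of at least 80%, whatever share of replicates individually reach that level; inactive = mean lysis activity below 80%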
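Test system: log-phase Cryptococcus neoformans yeast cells. Input: 5 × 10^6 yeast cells/mL. Medium: fresh YPD growth medium. Doses: single dose. Incubation: static 4 h at 37 °C with compound, 1 h detection. Measured by: luminescent adenylate kinase detection reagent. Read-out: signal increase indicating cell lysis. Benchmarks: Clomiphene.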
Mot1-301 SUMO – SUMOylation pathway inhibition by Mot1-301 growth rescue. S. cerevisiae Mot1-301 growth rescue, ATP luminescence, 38.5C; percent above DMSO median, 100 means doubled. growth rescue, % at 18.8 µM. 320,000 compounds, 1% hits. AID 2716;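 active = every valid replicate shows activation above 250% relative to neutral control wells; inactive = the rest, any valid replicate at or below 250%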
rRNA inh HTS – selective bacterial rRNA inhibition in E. coli; E. coli WT GFP vs humanized-ribosome RFP mutants, fluorescence, 24 h; active compounds read low; DMSO median 0, no signal -100; 350,000 compounds, 1.6% hits; GFP signal change (wild-type ribosome), % (concentration not given with the values);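 active = significant combined selectivity score with lowered wild-type GFP, culture density cut under 30%, mutant RFP and density less affected; inactive = any of these conditions unmet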
Hits are given with their value. Compounds with a hit are over-represented: about 2.2% of the library has one in this group of screens.

O=C1CCCC2=C1C(c1ccc(O)c(Br)c1)C1=C(CCCC1=O)N2c1ccccc1 was read as CR mimetic SO inactive, Mot1-301 SUMO active and rRNA inh HTS inactive.
`CNC[C@@H]1OCCCC[C@@H](C)Oc2ccc(NS(=O)(=O)c3ccc(Cl)cc3)cc2C(=O)N([C@H](C)CO)C[C@H]1C` gave PglD DTNB inactive, Cneo AK release 100 and rRNA inh HTS inactive.
`CSc1ccccc1NC(=O)CSc1nnc(CNC(=O)c2ccccc2F)n1C` gave PglD DTNB inactive, CR mimetic SO inactive, Cneo AK release inactive, Mot1-301 SUMO 308 and rRNA inh HTS inactive.
CCOC(=O)COc1cc(-n2c(=S)[nH]c3ccccc3c2=O)c(Cl)cc1Cl was read as CR mimetic SO inactive, Mot1-301 SUMO inactive and rRNA inh HTS -23.1.
For O=C([C@H]1[C@H](CO)[C@H]2Cn3c(ccc(C4=CCCC4)c3=O)[C@H]2N1CC1CC1)N1CCCCC1 the results were PglD DTNB inactive, Cneo AK release inactive and rRNA inh HTS inactive.
For C[C@@H]1CN([C@H](C)CO)C(=O)c2cc(NC(=O)Cc3cn(C)c4ccccc34)ccc2O[C@H]1CN(C)S(=O)(=O)c1ccc(Cl)cc1 the results were PglD DTNB inactive, Cneo AK release inactive and rRNA inh HTS inactive.
For COc1ccccc1/C=C1/SC(=S)N(C(C)C(=O)NC2C=CS(=O)(=O)C2)C1=O (stereo not given) the results were PglD DTNB inactive, CR mimetic SO inactive, Cneo AK release inactive, Mot1-301 SUMO inactive and rRNA inh HTS inactive.
COc1ccc(NC(=O)N(C)C[C@@H]2OCCCC[C@@H](C)Oc3ccc(NC(=O)Nc4ccc5c(c4)OCO5)cc3C(=O)N([C@@H](C)CO)C[C@H]2C)cc1 was read as PglD DTNB inactive, Cneo AK release 88.4 and rRNA inh HTS inactive.
`COc1ccccc1N(CC(=O)Nc1ccccc1)S(=O)(=O)c1cccs1` gave PglD DTNB inactive, CR mimetic SO inactive, Cneo AK release inactive, Mot1-301 SUMO inactive and rRNA inh HTS inactive.
Screening Cc1ccccc1-n1ncc2c(SCC(=O)N3c4ccccc4CC3C)ncnc21 (stereo not given) returned CR mimetic SO inactive, Cneo AK release inactive, Mot1-301 SUMO inactive and rRNA inh HTS -26.2.
For COc1ccc(/C(N)=N/OC(=O)Cc2ccc(OC)c(OC)c2)cc1 the results were PglD DTNB inactive, CR mimetic SO inactive, Cneo AK release inactive, Mot1-301 SUMO inactive and rRNA inh HTS -26.
Screening CO[C@H]1CN(C)C(=O)c2cc(NS(=O)(=O)c3ccc(C)cc3)ccc2OC[C@@H](C)N(C(=O)NC(C)C)C[C@@H]1C returned PglD DTNB inactive, Cneo AK release 97.1 and rRNA inh HTS inactive.
For Cc1cccc(C(=O)NNC(=O)c2cc3cc4ccccc4nc3s2)c1 the results were PglD DTNB inactive, CR mimetic SO inactive, Cneo AK release inactive and Mot1-301 SUMO inactive.
For CC(=O)Nc1cccc(NC(=O)c2ccc3[nH]c(C)c(C)c3c2)c1 the results were PglD DTNB inactive, CR mimetic SO inactive, Cneo AK release inactive, Mot1-301 SUMO inactive and rRNA inh HTS inactive.
Screening O=C(C[C@@H]1C[C@H]2c3cc(NC(=O)C4CCC4)ccc3O[C@H]2[C@@H](CO)O1)NCc1cccc(F)c1 returned PglD DTNB inactive, Cneo AK release inactive and rRNA inh HTS inactive.
`Cc1ccc(CNC(=O)CCCCn2c(=O)[nH]c3ccsc3c2=O)cc1` gave PglD DTNB inactive, CR mimetic SO inactive, Cneo AK release inactive, Mot1-301 SUMO inactive and rRNA inh HTS inactive.
Screening COc1ccc(C(=O)NC(=S)N2CCCCC2)cc1 returned PglD DTNB inactive, CR mimetic SO inactive, Cneo AK release inactive and Mot1-301 SUMO inactive.
CC(=O)N(C)C[C@H]1Oc2c(N)cccc2C(=O)N(C)C[C@@H]1C was read as rRNA inh HTS inactive.
`Cc1cc(C)cc(NC(=O)CN2CCN(c3ccccn3)CC2)c1` gave PglD DTNB inactive, CR mimetic SO inactive, Cneo AK release inactive, Mot1-301 SUMO inactive and rRNA inh HTS inactive.
Screening O=C(N/N=C/c1ccccc1O)c1cccc2ccccc12 returned PglD DTNB inactive, CR mimetic SO inactive, Cneo AK release inactive, Mot1-301 SUMO inactive and rRNA inh HTS -35.5.
`O=C(NCc1ccccc1)C(=O)Nc1nc(C23CC4CC(CC(C4)C2)C3)cs1` gave PglD DTNB inactive, CR mimetic SO inactive, Cneo AK release inactive, Mot1-301 SUMO inactive and rRNA inh HTS inactive.
`O=C(NCc1ccc(Cl)cc1)c1n[nH]c([N+](=O)[O-])c1Cl` gave CR mimetic SO inactive, Mot1-301 SUMO inactive and rRNA inh HTS -14.8.
For CC1CC(=O)N(c2ccc(NCCc3ccc(O)cc3)c([N+](=O)[O-])c2)C1=O (stereo not given) the results were PglD DTNB inactive, CR mimetic SO inactive, Cneo AK release inactive, Mot1-301 SUMO inactive and rRNA inh HTS -22.
Screening Cc1ccc(S(=O)(=O)NCC(=O)N/N=C/c2ccccc2O)cc1 returned PglD DTNB inactive, CR mimetic SO inactive, Cneo AK release inactive, Mot1-301 SUMO inactive and rRNA inh HTS -30.6.
Cc1cc(/C=C2\SC(=S)NC2=O)c(C)n1-c1ccccc1 was read as PglD DTNB inactive, CR mimetic SO inactive, Cneo AK release inactive, Mot1-301 SUMO inactive and rRNA inh HTS inactive.
`CC(C)NC(=O)N(C)C[C@@H]1OCCCC[C@@H](C)Oc2ccc(NC(=O)Nc3cccc4ccccc34)cc2C(=O)N([C@H](C)CO)C[C@@H]1C` gave PglD DTNB inactive, Cneo AK release inactive and rRNA inh HTS inactive.
Screening COc1ccc(Nc2cnn(-c3nc4ccccc4s3)c(=O)c2Cl)cc1 returned PglD DTNB inactive, CR mimetic SO inactive, Cneo AK release inactive, Mot1-301 SUMO inactive and rRNA inh HTS -25.
Screening O=C(C[C@@H]1CC[C@H](NS(=O)(=O)c2ccc(F)cc2)[C@@H](CO)O1)NCCN1CCCCC1 returned PglD DTNB inactive, Cneo AK release inactive and rRNA inh HTS inactive.
Screening COC(=O)c1ccc2nc(-c3ccc4c(c3)OCO4)cn2c1 returned PglD DTNB inactive, CR mimetic SO inactive, Cneo AK release inactive, Mot1-301 SUMO inactive and rRNA inh HTS inactive.
`CC1(C)CC(=O)C=C(c2ccc(COC(=O)c3ccccc3)cc2)C1=O` gave PglD DTNB inactive, Cneo AK release inactive and rRNA inh HTS -20.
N#CCSc1nc2c(cc1C#N)CCCCCC2 was read as PglD DTNB inactive, CR mimetic SO inactive, Cneo AK release inactive and Mot1-301 SUMO inactive.
For Cc1cccc(-n2ncc3c(N4CC(C)CC(C)C4)ncnc32)c1 (stereo not given) the results were PglD DTNB inactive, CR mimetic SO inactive, Cneo AK release inactive, Mot1-301 SUMO inactive and rRNA inh HTS inactive.
COc1ccc2c3c([nH]c2c1)[C@H](CO)N(C(=O)C1CC1)CC31CCN(C)CC1 was read as rRNA inh HTS inactive.
Clc1ccc(-c2nc(NCCCN3CCOCC3)c3ccccc3n2)cc1 was read as PglD DTNB inactive, CR mimetic SO inactive, Cneo AK release inactive, Mot1-301 SUMO inactive and rRNA inh HTS -17.3.
COc1ccc(S(=O)(=O)N(C)C[C@@H]2OCCCC[C@H](C)Oc3ccc(NS(C)(=O)=O)cc3C(=O)N([C@H](C)CO)C[C@H]2C)cc1 was read as PglD DTNB inactive, Cneo AK release inactive and rRNA inh HTS inactive.
For CS(=O)(=O)N1CCC(C(=O)N2CCN(c3ccccc3F)CC2)CC1 the results were CR mimetic SO inactive, Mot1-301 SUMO 310 and rRNA inh HTS inactive.
`O=c1[nH][nH]c(-c2ccccc2O)c1C(C[N+](=O)[O-])c1ccc(Cl)cc1Cl` (stereo not given) gave PglD DTNB inactive, CR mimetic SO inactive, Cneo AK release inactive, Mot1-301 SUMO 268.6 and rRNA inh HTS inactive.
